This is an account of results in PubChem BioAssay.

The source made the active and inactive calls.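 Rule for the calls, unless noted: active = viability at or under a set limit in both replicates, limit being median viability minus 3 SD (cut at about 48% in these data, passing the limit was not always enough); inconclusive = at or under the limit in just one replicate; inactive = at or above the limit in both replicates.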

Assay [1] in a line: reducers of endogenous Her2 protein level, primary screen, SKBR3 breast tumor cells, AlphaScreen, ATP viability (AID 461;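 active = Her2 level under about 52% in both replicate screens, with viability over 70% of control, limit read from the data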;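 for Her2 level: lower value means less Her2 protein in the cells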;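 for viability: percent of carrier control wells set as 100% viability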). As to conditions: 18-24 h, measured here: SKBR3 viability, ATP luminescence, at 10 µM. Background: Bead proximity is the source of the signal in Alpha formats.
Assay [2] concerns the target Receptor tyrosine-protein kinase erbB-2 (Homo sapiens) (UniProt P04626). Described as above. As to conditions: 18-24 h, at 10 µM, stronger effect = lower value.
The nature of assay [3]: SK-BR-3 cell growth inhibitors, pilot screen, 24 h, human (AID 572;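 active = viability at or below 10% of carrier control in both of two separate runs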;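 note: compound exposure lasted between 18 and 24 h rather than exactly 24 h; 100% = carrier-treated control wells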). As to conditions: SK-BR-3 viability, CellTiter-Glo luminescence, at 10 µM, stronger effect = lower value.
The nature of assay [4]: HUVEC growth inhibition – cell-based, human, primary screen (AID 575;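 active = viability at or below 30% in both replicate assays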;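 note: 100% = median of untreated cell wells with 0.1% DMSO on each plate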). As to conditions: HUVEC proliferation, CellTiter-Glo luminescence, 72 h; at 10 µM; stronger effect = lower value. In a few lines: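 material = primary HUVEC, no more than 12 passages | input = 1250 cells per well | controls = vehicle and MePR control wells | measured by = CTG luminescence | times = 72 h compound incubation | format = collagen-coated 384-well format | read-out = % viability vs DMSO wells | doses = single 10 µM dose, 0.1% DMSO, from 5x medium stock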
(Cellular ATP, detected with luciferase, serves as a proxy for viable cell number.)

The nature of assay [5]: growth inhibitors of H69AR lung tumor, primary screen, human, duplicate replicates (AID 580).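 Note: 100% = mean luminescence of untreated wells and 0% = no signal.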 The note with it: H69AR lung tumor cells viability, ATP luminescence, 72 h; at 10 µM; stronger effect = lower value.
The nature of assay [6]: reversal of MRP1-mediated doxorubicin resistance, pilot screen, H69AR cells, doxorubicin co-treatment (AID 601;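 active = viability loss from added drug above about 55%, and viability with drug at most 40%, in both replicates, limit read from the data, passing the limit was not always enough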). The note with it: CellTiter-Glo, 72 h, at 10 µM; for differential viability (reversal): stronger effect = higher value.
Assay [7] can be described thus: 384-well plate pilot, post-Golgi transport modulator project, inhibition of yeast transport mutant growth (AID 636; in the data active = inhibition above about 31%). The note with it: absorbance 615 nm, about 18 h, stronger effect = higher value.
The nature of assay [8]: growth suppression of yeast trafficking mutant, preliminary HTS, modulators of trafficking downstream of Golgi apparatus project, 1536-format plate, OD 615 nm (AID 637; in the data active = inhibition above about 30%). The note with it: yeast transport mutant growth, absorbance 615 nm, 18 h; stronger effect = higher value.
Setting [9] is: H69AR cells + 2 uM doxorubicin, measured here: viability with 2 uM doxorubicin, stronger effect = lower value.
The mark [10] stands for this setting: H69AR cells, compound alone cytotoxicity.

Chain of Receptor tyrosine-protein kinase erbB-2 (Homo sapiens) (P04626 whole entry, looked up): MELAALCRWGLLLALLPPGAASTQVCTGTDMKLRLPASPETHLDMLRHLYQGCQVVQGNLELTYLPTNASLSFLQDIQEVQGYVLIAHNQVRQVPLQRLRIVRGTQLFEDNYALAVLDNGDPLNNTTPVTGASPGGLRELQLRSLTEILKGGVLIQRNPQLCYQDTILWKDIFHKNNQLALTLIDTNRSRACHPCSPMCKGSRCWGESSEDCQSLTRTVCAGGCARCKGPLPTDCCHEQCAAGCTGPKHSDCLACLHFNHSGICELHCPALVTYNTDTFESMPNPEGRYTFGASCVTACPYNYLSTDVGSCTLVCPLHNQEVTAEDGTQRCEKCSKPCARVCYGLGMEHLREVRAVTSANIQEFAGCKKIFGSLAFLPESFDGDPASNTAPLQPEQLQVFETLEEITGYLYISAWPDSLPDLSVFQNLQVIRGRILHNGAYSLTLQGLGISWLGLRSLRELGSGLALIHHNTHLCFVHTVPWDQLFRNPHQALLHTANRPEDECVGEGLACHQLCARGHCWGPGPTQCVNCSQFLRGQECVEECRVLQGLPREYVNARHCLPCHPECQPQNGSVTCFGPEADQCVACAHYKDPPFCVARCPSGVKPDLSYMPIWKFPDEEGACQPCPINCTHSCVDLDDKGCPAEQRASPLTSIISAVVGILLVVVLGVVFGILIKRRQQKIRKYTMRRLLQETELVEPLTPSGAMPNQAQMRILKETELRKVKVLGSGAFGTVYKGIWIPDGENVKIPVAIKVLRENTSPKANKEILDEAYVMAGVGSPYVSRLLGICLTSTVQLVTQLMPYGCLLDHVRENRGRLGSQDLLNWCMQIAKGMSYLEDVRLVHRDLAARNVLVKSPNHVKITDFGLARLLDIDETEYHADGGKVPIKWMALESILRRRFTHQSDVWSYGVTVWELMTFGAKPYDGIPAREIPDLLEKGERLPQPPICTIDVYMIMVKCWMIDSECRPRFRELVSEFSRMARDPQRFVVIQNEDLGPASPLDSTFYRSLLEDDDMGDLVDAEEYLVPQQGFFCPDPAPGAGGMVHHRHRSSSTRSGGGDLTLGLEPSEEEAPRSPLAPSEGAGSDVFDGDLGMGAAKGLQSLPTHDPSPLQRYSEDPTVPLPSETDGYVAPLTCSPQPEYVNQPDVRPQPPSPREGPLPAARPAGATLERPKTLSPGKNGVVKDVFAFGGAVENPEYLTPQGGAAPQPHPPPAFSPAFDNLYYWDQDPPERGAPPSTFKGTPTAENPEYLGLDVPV

Turning to `c1ccc2c(c1)CC(N1CCCCC1)c1ccccc1N2` (stereo not given), the viability in assay [1] is 79.5%; in assay [3], 79.5% (inactive); in assay [4] it was 90.1% (inactive); in assay [5], 91.5% (inactive); in assay [6] (setting [9]), 86.8%; in assay [6] (setting [10]) it was 91.5%. In addition, the Her2 level in assay [2] was 91% (inactive). Besides, in assay [6] (H69AR cells + 2 uM doxorubicin), the differential viability (reversal) is 4.69% (inactive). In addition, the inhibition was -1.82% (inactive) in assay [7] and -3.93% (inactive) in assay [8].

In the case of `O=C1CCc2nc3sc4c(c3c(=O)n2N1)CCCC4`, the viability in assay [1] is 86.5%; in assay [3], 86.5% (inactive); in assay [4] it was 85.9% (inactive); in assay [5], 91.3% (inactive); in assay [6] (setting [9]), 90.2%; in assay [6] (setting [10]), 91.3%. Moreover, in assay [2], the Her2 level was 100% (inactive). Further, the differential viability (reversal) in assay [6] (H69AR cells + 2 uM doxorubicin) is 1.12% (inactive). For the same compound, the inhibition in assay [7] is -1.05% (inactive); in assay [8] it was -7.14% (inactive).

Take `O=C(NC1CCCCC1)C1CC(O)CN1C(=O)OCc1ccccc1` (stereo not given): the viability in assay [1] was 88%; in assay [3] it was 88% (inactive); in assay [4], 110% (inactive); in assay [5] it was 93.4% (inactive); in assay [6] (setting [9]) it was 83.9%; in assay [6] (setting [10]), 93.4%. Further, the Her2 level in assay [2] was 93% (inactive). In addition, the differential viability (reversal) in assay [6] (H69AR cells + 2 uM doxorubicin) was 9.51% (inactive). In addition, the inhibition is 0.13% (inactive) in assay [7] and -3.09% (inactive) in assay [8].

In the case of `O=C(O)Cn1cc2c(n1)CCCC2`, the viability in assay [1] was 96%; in assay [3], 96% (inactive); in assay [4], 93.9% (inactive); in assay [5] it was 98% (inactive); in assay [6] (setting [9]), 94%; in assay [6] (setting [10]) it was 98%. For the same compound, in assay [2], the Her2 level is 98% (inactive). Also, the differential viability (reversal) in assay [6] (H69AR cells + 2 uM doxorubicin) is 3.98% (inactive). In addition, the inhibition in assay [7] is -2% (inactive); in assay [8], 5.41% (inactive).

As to `Cc1cc(C(F)F)n2nc(C(=O)Nc3ccc(S(=O)(=O)N4CCCCCC4)cc3)nc2n1`, the viability in assay [1] is 74%; in assay [3], 74% (inactive); in assay [4], 83.4% (inactive); in assay [5] it was 83.3% (inactive); in assay [6] (setting [9]) it was 84.9%; in assay [6] (setting [10]), 83.3%. Moreover, the Her2 level in assay [2] was 73.5% (inactive). Moreover, the differential viability (reversal) in assay [6] (H69AR cells + 2 uM doxorubicin) was -1.62% (inactive). Further, the results for the inhibition in assay [7] and in assay [8] were -3.87% (inactive) and 22.9% (inactive), respectively.

Consider `C/C(=C\c1cc(C(=O)O)c(C)o1)CO`, for which the viability in assay [1] was 102%; in assay [3], 102% (inactive); in assay [4] it was 108% (inactive); in assay [5], 89.1% (inactive); in assay [6] (setting [9]) it was 97.2%; in assay [6] (setting [10]) it was 89.1%. Moreover, the Her2 level in assay [2] is 126% (inactive). For the same compound, in assay [6] (H69AR cells + 2 uM doxorubicin), the differential viability (reversal) was -8.12% (inactive). Moreover, the inhibition in assay [7] is -5.13% (inactive); in assay [8] it was -0.33% (inactive).

Take `CCOC(=O)C1=C(CN2CCOCC2)NC(=O)NC1c1cc(C)ccc1C` (stereo not given): the viability was 92% in assay [1]; 92% (inactive) in assay [3]; 101% (inactive) in assay [4]; 78.9% (inactive) in assay [5]; 62.2% in assay [6] (setting [9]); 78.9% in assay [6] (setting [10]). The Her2 level in assay [2] was 89% (inactive). Further, the differential viability (reversal) in assay [6] (H69AR cells + 2 uM doxorubicin) was 16.7% (inactive). The inhibition was -6.76% (inactive) in assay [7] and 4.33% (inactive) in assay [8].

In the case of `Cc1occc1-c1nnc(SCC(=O)N2CCc3ccccc32)o1`, the viability in assay [1] is 98.5%; in assay [3], 98.5% (inactive); in assay [4] it was 85.8% (inactive); in assay [5] it was 3.12% (active); in assay [6] (setting [9]) it was 2.5%; in assay [6] (setting [10]), 3.12%. Also, in assay [2], the Her2 level was 82.5% (inactive). Also, in assay [6] (H69AR cells + 2 uM doxorubicin), the differential viability (reversal) is 0.62% (inactive). The inhibition in assay [7] is -3.01% (inactive); in assay [8], -3.02% (inactive).

As for `Cc1ccc(S(=O)(=O)n2nc(OC(=O)c3ccco3)cc2N)cc1`, the viability in assay [1] was 92.5%; in assay [3], 92.5% (inactive); in assay [4] it was 96.4% (inactive); in assay [5] it was 88.8% (inactive); in assay [6] (setting [9]) it was 84%; in assay [6] (setting [10]), 88.8%. Also, in assay [2], the Her2 level is 106% (inactive). Further, the differential viability (reversal) in assay [6] (H69AR cells + 2 uM doxorubicin) was 4.73% (inactive). The inhibition in assay [7] is -6.32% (inactive); in assay [8], -1.45% (inactive).

For the compound `COc1ccc(/C(O)=C2/C(=O)C(=O)N(CCCN(C)C)C2c2ccco2)cc1Cl` (stereo not given), the viability in assay [1] is 104%; in assay [3], 104% (inactive); in assay [4], 120% (inactive); in assay [5] it was 95.8% (inactive); in assay [6] (setting [9]) it was 88.6%; in assay [6] (setting [10]), 95.8%. Moreover, the Her2 level in assay [2] is 98.5% (inactive). Moreover, in assay [6] (H69AR cells + 2 uM doxorubicin), the differential viability (reversal) was 7.21% (inactive). Moreover, the inhibition in assay [7] was -6.62% (inactive); in assay [8] it was -10.7% (inactive).

As to `Cc1ccc(CNC(=O)C2CCCN(S(=O)(=O)c3cccnc3)C2)cc1` (stereo not given), the viability in assay [1] is 92.5%; in assay [3] it was 92.5% (inactive); in assay [4], 104% (inactive); in assay [5] it was 99.6% (inactive); in assay [6] (setting [9]), 89%; in assay [6] (setting [10]) it was 99.6%. Moreover, the Her2 level in assay [2] was 109% (inactive). Further, the differential viability (reversal) in assay [6] (H69AR cells + 2 uM doxorubicin) was 10.6% (inactive). Further, the inhibition in assay [7] is -0.26% (inactive); in assay [8] it was -4.18% (inactive).

Regarding `COC(=O)c1ccc(NC(=O)Cn2nnc3ccccc32)cc1`, the viability in assay [1] was 94%; in assay [3], 94% (inactive); in assay [4] it was 109% (inactive); in assay [5], 108% (inactive); in assay [6] (setting [9]), 90%; in assay [6] (setting [10]), 108%. Also, in assay [2], the Her2 level was 82.5% (inactive). Also, the differential viability (reversal) in assay [6] (H69AR cells + 2 uM doxorubicin) is 17.7% (inactive). In addition, the inhibition in assay [7] was 0.13% (inactive); in assay [8], 0% (inactive).

In the case of `C=CCc1cc(OC)ccc1OCC(O)CN1CCN(c2ccc(OC)cc2)CC1` (stereo not given), the viability is 82.5% in assay [1]; 82.5% (inactive) in assay [3]; 89% (inactive) in assay [4]; 99.6% (inactive) in assay [5]; 104% in assay [6] (setting [9]); 99.6% in assay [6] (setting [10]). The Her2 level in assay [2] was 78% (inactive). Also, the differential viability (reversal) in assay [6] (H69AR cells + 2 uM doxorubicin) is -4.29% (inactive). Further, the inhibition is 0.13% (inactive) in assay [7] and 8.57% (inactive) in assay [8].

With `CCCCn1c(SCC(=O)N2CC(=O)Nc3ccccc32)nnc1-c1ccoc1C`, the viability in assay [1] is 86.5%; in assay [3] it was 86.5% (inactive); in assay [4], 97.5% (inactive); in assay [5], 96.7% (inactive); in assay [6] (setting [9]), 91.8%; in assay [6] (setting [10]), 96.7%. In addition, the Her2 level in assay [2] is 85.5% (inactive). The differential viability (reversal) in assay [6] (H69AR cells + 2 uM doxorubicin) was 4.84% (inactive). Further, the inhibition in assay [7] is 2.67% (inactive); in assay [8] it was -8.55% (inactive).

With `O=C(c1cc2ccccc2oc1=O)N1CCSC1c1ccco1` (stereo not given), the viability was 100% in assay [1]; 100% (inactive) in assay [3]; 97.5% (inactive) in assay [4]; 91.5% (inactive) in assay [5]; 85.3% in assay [6] (setting [9]); 91.5% in assay [6] (setting [10]). Further, in assay [2], the Her2 level is 93.5% (inactive). Also, the differential viability (reversal) in assay [6] (H69AR cells + 2 uM doxorubicin) is 6.19% (inactive). In addition, the inhibition in assay [7] is -8.4% (inactive); in assay [8], 5.74% (inactive).

Regarding `CCn1c(SCC(=O)Nc2ccc(C(C)=O)cc2)nc2ccccc21`, the viability in assay [1] is 90%; in assay [3], 90% (inactive); in assay [4], 57% (inactive); in assay [5], 83.1% (inactive); in assay [6] (setting [9]), 86.7%; in assay [6] (setting [10]), 83.1%. In addition, the Her2 level in assay [2] was 77% (inactive). Further, in assay [6] (H69AR cells + 2 uM doxorubicin), the differential viability (reversal) is -3.56% (inactive). In addition, the inhibition in assay [7] is -1.45% (inactive); in assay [8] it was -3.45% (inactive).

The term viability denotes a read-out of living cells in per cent, often relative to untreated cells. For orientation: inhibition means the drop in the measured response relative to a control, in per cent.
